From PubChem
Only some compounds are listed: those with a hit (about 4.6% of all), similar ones and a draw of the others.
TAAR1 antagonist = human TAAR1 antagonism; Q96RJ0; CHO RD-HGA16 TAAR1, Fluo-8 calcium fluorescence, antagonist; inhibition, % at 3 µM; 360,000 tested, 1.5% active; AID 624466;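 active = inhibition above a per-plate cutoff, the mean inhibition of test compounds on that plate plus 3 SD, cut at about 49% in these data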
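System: RD-HGA16 CHO cells with stable hTAAR1 and Gα16 | Probe or stimulus: EC80 β-phenethylamine stimulus | Dosing: 3 µM, single point | Times: Dye loading 75 min at 37 °C, then 30 min room temperature | Measured by: Fluo-8 calcium-sensitive fluorescence | Read-out basis: % inhibition of agonist calcium response | Replicates: n of 1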
GPR7 antag = human neuropeptides B/W receptor 1 antagonism | GPR7-expressing cells, fluorescence antagonist assay | 290,000 tested, 1.1% active | inhibition, % at 4.4 µM | P48145; in the data active = inhibition above about 16%, passing the limit was not always enough;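 note: cells stimulated with the agonist NPW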
OX1R antag-1 = human HCRTR1 antagonism | O43613 | CHO/OX1R cells, Fluo-8 calcium fluorescence, orexin A | inhibition, % at 5 µM | 330,000 tested, 0.43% active;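 active = inhibition above its plate's threshold, mean inhibition of all tested compounds on the plate plus 3 SD, cut at about 37% in these data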
Target sequence (O43613 whole entry, looked up): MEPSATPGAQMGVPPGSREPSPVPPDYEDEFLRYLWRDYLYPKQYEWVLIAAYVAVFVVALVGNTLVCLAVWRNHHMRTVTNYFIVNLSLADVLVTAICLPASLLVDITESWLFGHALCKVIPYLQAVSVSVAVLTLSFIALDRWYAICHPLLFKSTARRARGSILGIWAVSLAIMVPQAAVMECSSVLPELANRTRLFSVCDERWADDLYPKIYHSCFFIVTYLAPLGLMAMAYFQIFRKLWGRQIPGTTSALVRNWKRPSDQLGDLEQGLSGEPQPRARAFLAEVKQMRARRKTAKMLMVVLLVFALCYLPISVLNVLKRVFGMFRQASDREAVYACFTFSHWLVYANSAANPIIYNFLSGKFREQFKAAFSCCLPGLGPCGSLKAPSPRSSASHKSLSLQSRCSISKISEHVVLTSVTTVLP
TAAR1 ag = agonists of human TAAR1 | CHO RD-HGA16 TAAR1, Fluo-8 calcium fluorescence; vehicle wells 0%, saturating PEA agonist 100% | activation, % at 3 µM | 360,000 tested, 0.99% active;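 active = activation above the mean activation of all test compounds in the run plus 3 SD, cut at about 38% in these data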
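Test system: RD-HGA16 (CHO) cells co-expressing Gα16 and hTAAR1 | Doses: Single dose, 3 µM | Schedule: 17-24 h seeding, 75 min 37 °C dye, 30 min RT | Evaluation: % activation from peak over basal fluorescence ratio, DMSO-to-PEA scaled | Technique: Kinetic Fluo-8 calcium fluorescence | Benchmarks: Low control DMSO, high control PEA (EC100)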
CHO parental Ca = counter-screen: ATP calcium response change in parental CHO cells; parental CHO-K1, ATP-induced calcium, Fluo-8 fluorescence; inhibition, % at 5.6 µM; 330,000 tested, 0.63% active;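 active = inhibition above that plate's mean sample inhibition plus 3 SD, cut at about 26% in these data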
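Material: Parental CHO cells | Reagent: ATP | Compound dosing: Single nominal dose of 5.6 µM per compound | Detection: Intracellular calcium via Fluo-8 no-wash fluorescent dye | Read-out: % inhibition of ATP-induced calcium mobilization | Benchmarks: Low control ATP plus DMSO, high control DMSO only | Replicates: Singlicate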
OX1R antag-2 = OX1R (human) antagonism; O43613; OX1R-expressing cells, FRET antagonist read-out; inhibition, % at 6.6 µM; 330,000 tested, 1.8% active; AID 485270; in the data active = inhibition mostly above about 38%, no sharp cut-off; inactive = mostly below about 40%
GPR7 antag cf = confirmation of human GPR7 antagonists; shares compounds with GPR7 antag; GPR7-expressing cells, calcium fluorescence antagonist mode; inhibition, % at 4.4 µM; 2,400 tested, 52% active; in the data active = inhibition above about 24%;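 note: stimulated with the GPR7 agonist NPW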
MCHR1 antagonist = antagonizes human MCHR1, a GPR7 antagonist counter-screen | shares compounds with GPR7 antag | MCHR1-expressing cells, fluorescence antagonist assay | inhibition, % at 4.4 µM | 2,400 tested, 62% active; in the data active = inhibition above about 22%
A number is an active result; – = inactive; · = no result given.

SMILES	TAAR1 antagonist	GPR7 antag	OX1R antag-1	TAAR1 ag	CHO parental Ca	OX1R antag-2	GPR7 antag cf	MCHR1 antagonist
COC(=O)c1ccc(/C=C(\C#N)c2ccccn2)cc1	–	–	–	–	–	–	·	·
Nc1nc2n(n1)C(c1cccc(Br)c1)CC(c1ccc(F)cc1)N2 (configuration not stated)	–	35	–	–	–	–	–	–
CC(=O)OCC1OC(COC(C)=O)(c2ccc(C)cc2)C(OC(C)=O)C1OC(C)=O (configuration not stated)	–	·	·	–	·	·	·	·
Cc1ccnc(Nc2nc(-c3ccc(O)c(O)c3)cs2)c1	–	41	–	–	–	–	57	48
O=C(NCc1ccccc1)C1CCCN(S(=O)(=O)c2cccc3nsnc23)C1 (configuration not stated)	–	–	–	–	–	–	·	·
CCOc1ccc(NC(=O)c2ccc3c(=O)n(-c4ccc(OC)cc4OC)c(=S)[nH]c3c2)cc1	–	24.5	–	–	–	–	43.9	64.6
COc1ccc(CSc2nnnn2-c2ccc(C(N)=O)cc2)cc1[N+](=O)[O-]	–	36.1	–	–	–	–	–	38.9
CCn1c(=O)n(CC)c2cc(N3CCCC3)c(NC(=O)c3ccccc3)cc21	–	–	–	–	–	–	·	·
Cc1cc(C)c(C)c(S(=O)(=O)N2CCC(C(=O)NCC(c3ccccc3)N(C)C)CC2)c1C (configuration not stated)	–	–	–	–	–	–	·	·
Cc1c(Cl)cccc1Nc1nc(N)nc(CN2CCc3ccccc3C2)n1	–	–	–	–	–	–	·	·
NC(=O)C1(C(N)=O)OC1c1ccc(Cl)c(Cl)c1 (configuration not stated)	–	–	–	–	–	–	·	·
O=C(Cc1n[nH]c(=O)c2ccccc12)OCC(=O)c1ccc2c(c1)OCCO2	–	28.1	–	–	–	–	–	–
CC(=O)Nc1ccc(NC(=O)c2ccc(COc3ccccc3Br)o2)cc1	–	–	·	–	·	·	·	·
COc1ccc(Cl)cc1N(CC(=O)NC1CC2CCC1C2)S(=O)(=O)c1ccccc1 (configuration not stated)	–	33.3	–	–	–	–	36.9	62.3
OCCN1CCN(CC(O)COc2ccc(C34CC5CC(CC(C5)C3)C4)cc2)CC1 (configuration not stated)	–	40	–	–	–	–	35	51
Cc1nn(C)c(C)c1Nc1ccc(N2C(=O)C3C4C=CC(C4)C3C2=O)cc1[N+](=O)[O-] (configuration not stated)	–	26	–	–	–	–	–	–
COc1ccccc1CNC(=O)c1csc(Cc2ccc(Cl)cc2)n1	50.2	29.3	–	–	–	–	–	44.7
O=C(CSc1cccc2cccnc12)NCc1ccco1	–	–	–	–	–	–	·	·
CC(C)[C@@H]1CC[C@@H](C)C[C@H]1OC(=O)C[n+]1cc(-c2ccc(Cl)cc2)n2c1CCCCC2	–	58.2	–	–	–	–	64.9	83.5
Fc1ccc(-c2ccc(CNCc3ccccn3)o2)cc1	–	–	–	–	–	–	·	·
Cc1cc(Cl)ccc1NC(=O)CSc1nnc(Cc2cccs2)n1Cc1ccco1	–	23.4	–	–	–	–	37.6	33.5
C=CCn1c(SCC(=O)Nc2ccc3c(c2)OCO3)nnc1-c1ccccc1	–	–	–	–	–	–	·	·
Cc1ccc2c(c1)CCCN2CC(=O)Nc1cc(S(=O)(=O)N2CCCC2)ccc1Cl	–	·	–	–	–	–	·	·
COCCNC(=O)/C(C#N)=C1\N=C(NC(=O)c2ccco2)c2ccccc21	–	·	·	–	·	·	·	·
CCCC[N+](CC#CCO)(CC#Cc1ccccc1)CCCC	–	25	–	–	–	–	25	26
SMILES	TAAR1 antagonist	GPR7 antag	OX1R antag-1	TAAR1 ag	CHO parental Ca	OX1R antag-2	GPR7 antag cf	MCHR1 antagonist
O=C(Nc1ccc(N2C(=O)C3CCCCC3C2=O)cc1Cl)c1cccs1 (configuration not stated)	–	–	–	–	–	–	·	·
CN(C)CCCN1C(=O)C(=O)/C(=C(/O)c2ccc3c(c2)OCO3)C1c1ccccn1 (configuration not stated)	·	–	·	·	·	·	·	·
COc1ccc(CNC(=O)c2sc(=O)n(Cc3cc(Cl)ccc3OC)c2C)cc1	–	·	·	–	·	·	·	·
O=C(Nc1ccccc1)N1CCN(c2ccccc2)CC1	–	·	·	–	·	·	·	·
Cc1noc(/C=C/N(C)C)c1S(=O)(=O)N1CCCC(C(=O)N2CCCCC2)C1 (configuration not stated)	–	27.0	–	–	–	–	–	–
C=CCC[C@H](Cc1ccc(F)cc1)C(=O)OC[C@@H](C)NC(=O)[C@H](CC=C)CC(=O)NCCO	–	·	–	–	–	–	·	·
CCC[C@@H](CNC)NC[C@H](Cc1ccccc1)NCCCCc1ccccc1	–	41	–	–	–	–	51	71
COc1ccc2sc3c(=O)[nH]c4ccccc4c3c2c1	–	–	–	–	–	–	·	·
O=C(NC1CCCCC1)c1ccc2c(c1)OCO2	–	–	–	–	–	–	·	·
CCN(CC)CCn1c2c(c(SCC(=O)Nc3ccccc3Cl)nc1=O)CCCC2	–	·	–	–	–	–	·	·
Cc1cc(C)nc(/N=C(\N)Nc2ccc(OCc3ccccc3)cc2)n1	106	101	105	127	89	–	99	107
COc1ccc(N2CCN(c3oc(COc4ccc(Cl)cc4)nc3C#N)CC2)cc1	–	38.9	–	–	–	–	40.1	32.7
CCCc1ccc2oc(C(=O)NCCc3cnn(C)c3)c(C)c2c1	–	–	–	–	–	–	·	·
CC(C)CNC(=O)c1cc2nc3c(c(C(F)(F)F)n2n1)CCc1ccccc1-3	–	22.1	–	–	–	–	–	–
C=CCC1(CC=C)CCCN1C(=O)c1cc(COc2cncc(Cl)c2)on1	–	38.2	–	–	65.3	–	28.3	51.6
O=C(CC1CCC1)Nc1cccc2c([N+](=O)[O-])cccc12	–	·	–	–	–	–	·	·
CC(=O)c1ccc(N2CCN(c3ncccn3)CC2)c([N+](=O)[O-])c1	–	34.5	–	–	–	–	–	–
Cc1ccc(NC(=O)C2CCN(S(=O)(=O)c3ccc(N4CCCC4=O)cc3)CC2)cc1Cl	–	38	–	–	64	–	52	61
Cn1cc(CN2CCCC(CNC(=O)c3ccc4c(c3)OCO4)C2)c2ccccc21 (configuration not stated)	–	–	–	–	–	–	·	·
CCC(c1nnnn1CCc1ccccc1)N1CCN(C(=O)c2ccco2)CC1 (configuration not stated)	–	21.3	–	–	–	–	–	–
